# Laboratory results published in the M2OR odorant receptor database.
# Where a chain is given by its changes, count along the chain named.
# Experiments:
# Settings in all cases: stereoisomer not certain
# OR8I2 (Homo sapiens) = biological target: T1, OR8I2 (Homo sapiens) (UniProt Q8N0Y5)
# T1 sequence (whole entry): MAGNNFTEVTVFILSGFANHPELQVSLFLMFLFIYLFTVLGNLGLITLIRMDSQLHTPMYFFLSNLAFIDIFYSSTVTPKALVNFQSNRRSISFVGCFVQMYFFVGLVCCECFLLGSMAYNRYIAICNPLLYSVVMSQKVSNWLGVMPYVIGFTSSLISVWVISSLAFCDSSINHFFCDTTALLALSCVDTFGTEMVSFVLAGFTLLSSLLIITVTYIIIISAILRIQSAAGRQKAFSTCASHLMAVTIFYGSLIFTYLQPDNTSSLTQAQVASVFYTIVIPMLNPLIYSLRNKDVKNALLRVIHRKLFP
# Procedure, shortened: (§1)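 Each receptor–molecule pair is labelled responsive or non-responsive (inactive) according to whether the original authors judged the measured signal statistically different from baseline. The data were taken from the main text and supplementary material of published papers and checked for typos and inconsistencies. Assay methods differed by source, with transient luciferase assays in mammalian cell lines being common.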
# OR8J1 (Homo sapiens) = biological target: T2, OR8J1 (Homo sapiens) (UniProt Q8NGP2)
# T2 sequence (whole entry): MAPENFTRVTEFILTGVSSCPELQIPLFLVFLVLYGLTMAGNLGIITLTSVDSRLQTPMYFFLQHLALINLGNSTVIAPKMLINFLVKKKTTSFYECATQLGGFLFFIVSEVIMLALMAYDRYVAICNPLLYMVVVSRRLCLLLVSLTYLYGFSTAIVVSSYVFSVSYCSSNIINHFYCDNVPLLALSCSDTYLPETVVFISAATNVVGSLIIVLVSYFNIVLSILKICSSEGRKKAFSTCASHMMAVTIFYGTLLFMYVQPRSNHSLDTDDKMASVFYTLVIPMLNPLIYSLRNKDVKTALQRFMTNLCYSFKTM
# Procedure, shortened: as §1
# OR8J2 (Homo sapiens) = OR8J2 (Homo sapiens) (UniProt Q8NGG1)
# OR8J2 (Homo sapiens), sequence (Q8NGG1 whole entry): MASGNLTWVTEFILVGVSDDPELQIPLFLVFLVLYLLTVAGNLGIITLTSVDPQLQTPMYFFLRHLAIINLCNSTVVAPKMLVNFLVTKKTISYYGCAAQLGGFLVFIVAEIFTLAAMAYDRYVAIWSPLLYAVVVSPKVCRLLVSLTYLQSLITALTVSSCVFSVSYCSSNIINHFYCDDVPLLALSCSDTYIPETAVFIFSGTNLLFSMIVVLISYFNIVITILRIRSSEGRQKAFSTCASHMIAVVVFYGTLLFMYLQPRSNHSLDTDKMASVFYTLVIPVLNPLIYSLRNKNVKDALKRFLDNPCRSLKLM
# Procedure, shortened: as §1
# OR8J3 (Homo sapiens) = biological target: T3, OR8J3 (Homo sapiens) (UniProt Q8NGG0)
# T3 sequence (whole entry): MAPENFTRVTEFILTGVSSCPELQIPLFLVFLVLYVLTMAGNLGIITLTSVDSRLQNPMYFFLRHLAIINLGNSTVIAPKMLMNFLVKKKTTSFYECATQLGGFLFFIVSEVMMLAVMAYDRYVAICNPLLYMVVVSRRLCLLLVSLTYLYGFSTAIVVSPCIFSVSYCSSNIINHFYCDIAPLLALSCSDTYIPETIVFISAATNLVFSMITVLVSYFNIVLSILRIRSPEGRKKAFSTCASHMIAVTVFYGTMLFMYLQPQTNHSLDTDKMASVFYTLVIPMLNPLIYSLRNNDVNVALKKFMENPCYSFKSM
# Procedure, shortened: as §1
# OR8K1 (Homo sapiens) = biological target: T4, OR8K1 (Homo sapiens) (UniProt Q8NGG5)
# T4 sequence (whole entry): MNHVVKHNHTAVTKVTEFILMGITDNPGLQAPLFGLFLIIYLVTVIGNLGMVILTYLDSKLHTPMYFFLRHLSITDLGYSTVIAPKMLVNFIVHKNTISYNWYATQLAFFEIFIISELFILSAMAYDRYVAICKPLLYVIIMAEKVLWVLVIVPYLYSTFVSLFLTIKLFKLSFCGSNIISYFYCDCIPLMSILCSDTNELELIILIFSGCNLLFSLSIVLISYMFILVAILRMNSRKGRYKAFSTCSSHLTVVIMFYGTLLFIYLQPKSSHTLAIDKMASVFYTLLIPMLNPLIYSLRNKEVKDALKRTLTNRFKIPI
# Procedure, shortened: as §1
# OR8K3 (Homo sapiens) = biological target: T5, OR8K3 (Homo sapiens) (UniProt Q8NH51)
# T5 sequence (whole entry): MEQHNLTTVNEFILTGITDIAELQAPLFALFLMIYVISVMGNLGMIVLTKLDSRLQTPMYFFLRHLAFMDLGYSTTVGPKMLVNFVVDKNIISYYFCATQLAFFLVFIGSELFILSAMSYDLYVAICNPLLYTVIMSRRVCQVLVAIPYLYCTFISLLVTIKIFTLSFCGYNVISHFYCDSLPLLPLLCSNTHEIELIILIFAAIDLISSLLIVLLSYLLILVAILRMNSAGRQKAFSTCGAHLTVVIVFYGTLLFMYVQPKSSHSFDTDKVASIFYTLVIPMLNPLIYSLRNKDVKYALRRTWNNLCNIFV
# Procedure, shortened: as §1
# OR8K5 (Homo sapiens) = biological target: T6, OR8K5 (Homo sapiens) (UniProt Q8NH50)
# T6 sequence (whole entry): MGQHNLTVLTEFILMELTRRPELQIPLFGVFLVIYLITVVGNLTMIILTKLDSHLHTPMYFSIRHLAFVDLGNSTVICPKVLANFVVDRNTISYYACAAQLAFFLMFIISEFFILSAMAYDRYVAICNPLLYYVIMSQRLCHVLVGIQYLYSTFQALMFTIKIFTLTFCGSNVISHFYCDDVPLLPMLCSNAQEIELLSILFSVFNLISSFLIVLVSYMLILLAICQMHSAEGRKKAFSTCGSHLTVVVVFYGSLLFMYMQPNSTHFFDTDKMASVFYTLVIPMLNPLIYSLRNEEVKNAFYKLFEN
# Procedure, shortened: as §1
# OR8S1 (Homo sapiens) = biological target: T7, OR8S1 (Homo sapiens) (UniProt Q8NH09)
# T7 sequence (whole entry): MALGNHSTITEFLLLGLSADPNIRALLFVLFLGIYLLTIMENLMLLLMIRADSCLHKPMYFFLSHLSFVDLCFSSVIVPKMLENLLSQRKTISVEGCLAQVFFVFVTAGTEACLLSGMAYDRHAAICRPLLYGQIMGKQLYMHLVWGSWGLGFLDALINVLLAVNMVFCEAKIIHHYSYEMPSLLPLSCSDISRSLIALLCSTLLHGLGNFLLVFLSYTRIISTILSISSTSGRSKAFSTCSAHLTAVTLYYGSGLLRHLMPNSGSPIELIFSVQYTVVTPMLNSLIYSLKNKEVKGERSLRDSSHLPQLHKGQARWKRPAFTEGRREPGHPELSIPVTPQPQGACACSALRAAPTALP
# Procedure, shortened: as §1
# OR8U1 (Homo sapiens) = biological target: T8, OR8U1 (Homo sapiens) (UniProt Q8NH10)
# T8 sequence (whole entry): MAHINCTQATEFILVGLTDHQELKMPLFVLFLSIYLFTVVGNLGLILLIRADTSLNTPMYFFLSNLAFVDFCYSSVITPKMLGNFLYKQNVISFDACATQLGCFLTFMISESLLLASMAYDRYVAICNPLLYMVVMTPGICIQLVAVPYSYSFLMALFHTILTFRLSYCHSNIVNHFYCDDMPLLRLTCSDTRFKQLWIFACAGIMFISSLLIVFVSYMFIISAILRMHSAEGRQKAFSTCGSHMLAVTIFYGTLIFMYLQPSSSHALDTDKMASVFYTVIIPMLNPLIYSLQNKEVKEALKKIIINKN
# Procedure, shortened: as §1
# OR8U3 (Homo sapiens) = biological target: T9, OR8U3 (Homo sapiens) (UniProt Q8NH85)
# T9 sequence (whole entry): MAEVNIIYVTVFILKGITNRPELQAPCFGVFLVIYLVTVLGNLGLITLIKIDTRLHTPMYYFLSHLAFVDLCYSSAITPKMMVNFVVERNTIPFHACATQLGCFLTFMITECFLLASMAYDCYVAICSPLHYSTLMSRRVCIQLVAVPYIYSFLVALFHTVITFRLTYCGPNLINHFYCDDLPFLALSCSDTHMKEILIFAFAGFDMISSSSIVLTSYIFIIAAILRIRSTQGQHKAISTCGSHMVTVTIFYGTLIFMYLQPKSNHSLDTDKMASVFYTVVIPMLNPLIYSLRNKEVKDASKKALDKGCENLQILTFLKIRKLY
# Procedure, shortened: as §1
# OR8U8 (Homo sapiens) = biological target: T10, OR8U8 (Homo sapiens) (UniProt P0C7N1)
# T10 sequence (whole entry): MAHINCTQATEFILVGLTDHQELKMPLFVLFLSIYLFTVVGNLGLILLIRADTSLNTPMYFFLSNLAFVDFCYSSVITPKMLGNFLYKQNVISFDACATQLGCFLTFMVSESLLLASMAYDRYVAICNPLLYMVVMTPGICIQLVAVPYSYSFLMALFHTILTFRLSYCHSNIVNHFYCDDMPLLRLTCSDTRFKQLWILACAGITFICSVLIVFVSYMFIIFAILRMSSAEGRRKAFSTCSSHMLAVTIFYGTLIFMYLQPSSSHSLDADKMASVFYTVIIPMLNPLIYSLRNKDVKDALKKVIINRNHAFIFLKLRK
# Procedure, shortened: as §1
# OR8U9 (Homo sapiens) = biological target: T11, OR8U9 (Homo sapiens) (UniProt P0C7N5)
# T11 sequence (whole entry): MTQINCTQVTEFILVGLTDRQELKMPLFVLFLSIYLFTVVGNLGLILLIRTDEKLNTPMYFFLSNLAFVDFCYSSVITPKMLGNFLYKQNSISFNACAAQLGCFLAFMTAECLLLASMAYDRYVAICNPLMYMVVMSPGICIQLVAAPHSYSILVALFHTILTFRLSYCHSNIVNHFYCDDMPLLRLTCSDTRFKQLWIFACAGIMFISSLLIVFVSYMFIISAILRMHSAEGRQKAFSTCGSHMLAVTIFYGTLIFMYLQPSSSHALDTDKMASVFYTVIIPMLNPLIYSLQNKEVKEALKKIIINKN
# Procedure, shortened: as §1
# OR9A2 (Homo sapiens) = biological target: T12, OR9A2 (Homo sapiens) (UniProt Q8NGT5)
# T12 sequence (whole entry): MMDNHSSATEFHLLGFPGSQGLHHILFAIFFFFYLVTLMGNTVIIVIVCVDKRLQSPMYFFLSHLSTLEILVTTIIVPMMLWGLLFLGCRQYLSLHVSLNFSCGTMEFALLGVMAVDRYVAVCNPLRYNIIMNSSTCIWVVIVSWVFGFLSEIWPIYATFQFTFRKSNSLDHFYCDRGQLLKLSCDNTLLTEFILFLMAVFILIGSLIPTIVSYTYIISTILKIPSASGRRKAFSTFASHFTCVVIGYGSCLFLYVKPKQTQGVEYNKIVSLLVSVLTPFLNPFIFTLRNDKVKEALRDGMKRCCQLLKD
# Procedure, shortened: as §1
# OR8J1 = tested on: T13, OR8J1
# T13 sequence (whole entry): T2 sequence (whole entry) with Y120C
# Procedure, shortened: as §1
# OR8J3 E4V = tested on: T14, OR8J3 E4V
# T14 sequence (whole entry): T3 sequence (whole entry) with E4V
# Procedure, shortened: as §1
# OR8U8 [1] = tested on: T15, OR8U8
# T15 sequence (whole entry): T10 sequence (whole entry) with V109I, S112C
# Procedure, shortened: as §1
# OR8U8 [2] = tested on: T16, OR8U8; remark: listed apart in the source
# T16 sequence (whole entry): T10 sequence (whole entry) with H20R, V109I, R165C
# Procedure, shortened: as §1
# OR8U9 T2A Q3H Q293R = tested on: T17, OR8U9 T2A Q3H Q293R
# T17 sequence (whole entry): T11 sequence (whole entry) with T2A, Q3H, Q293R
# Procedure, shortened: as §1
# OR8U9 = tested on: T18, OR8U9
# T18 sequence (whole entry): T11 sequence (whole entry) with Q293R
# Procedure, shortened: as §1
# OR9A2 C304Y = tested on: T19, OR9A2 C304Y
# T19 sequence (whole entry): T12 sequence (whole entry) with C304Y
# Procedure, shortened: as §1
# 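Further: active if original authors judged signal statistically different from baseline.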
Structure (SMILES),odorant receptor agonist call (OR8I2 (Homo sapiens)),odorant receptor agonist call (OR8J1 (Homo sapiens)),odorant receptor agonist call (OR8J2 (Homo sapiens)),odorant receptor agonist call (OR8J3 (Homo sapiens)),odorant receptor agonist call (OR8K1 (Homo sapiens)),odorant receptor agonist call (OR8K3 (Homo sapiens)),odorant receptor agonist call (OR8K5 (Homo sapiens)),odorant receptor agonist call (OR8S1 (Homo sapiens)),odorant receptor agonist call (OR8U1 (Homo sapiens)),odorant receptor agonist call (OR8U3 (Homo sapiens)),odorant receptor agonist call (OR8U8 (Homo sapiens)),odorant receptor agonist call (OR8U9 (Homo sapiens)),odorant receptor agonist call (OR9A2 (Homo sapiens)),odorant receptor agonist call (OR8J1),odorant receptor agonist call (OR8J3 E4V),odorant receptor agonist call (OR8U8 [1]),odorant receptor agonist call (OR8U8 [2]),odorant receptor agonist call (OR8U9 T2A Q3H Q293R),odorant receptor agonist call (OR8U9),odorant receptor agonist call (OR9A2 C304Y)
CC1CCCCCCCCCCCCC(=O)C1 (stereo not drawn),inactive,inactive,inactive,inactive,inactive,inactive,inactive,inactive,inactive,inactive,inactive,inactive,inactive,–,–,–,–,–,–,–
CCCCCC(=O)C(C)C(C)=O (stereo not drawn),inactive,inactive,–,inactive,inactive,inactive,inactive,inactive,inactive,inactive,inactive,inactive,inactive,–,–,–,–,–,–,–
CCCC(S)CCOC(C)=O (stereo not drawn),inactive,inactive,–,inactive,inactive,inactive,inactive,inactive,inactive,inactive,–,inactive,inactive,inactive,inactive,inactive,inactive,inactive,inactive,inactive
CCC(S)C(C)CO (stereo not drawn),inactive,inactive,–,inactive,inactive,inactive,inactive,inactive,inactive,inactive,inactive,inactive,inactive,–,–,–,–,–,–,–
CCCCC(S)C(C)CO (stereo not drawn),inactive,inactive,–,inactive,inactive,inactive,inactive,inactive,inactive,inactive,inactive,inactive,inactive,–,–,–,–,–,–,–
CC1=NC(C)C(C)S1 (stereo not drawn),inactive,inactive,–,inactive,inactive,inactive,inactive,inactive,inactive,inactive,–,inactive,inactive,inactive,inactive,inactive,inactive,inactive,inactive,inactive
O=C1CCOc2ccccc21,–,–,–,–,–,–,inactive,–,–,active,–,–,–,–,–,–,–,–,–,–
CC(=O)c1c(C)c([N+](=O)[O-])c(C(C)(C)C)c([N+](=O)[O-])c1C,inactive,inactive,inactive,inactive,inactive,inactive,inactive,inactive,inactive,inactive,inactive,inactive,inactive,–,–,–,–,–,–,–
CC1=C(O)C(=O)OC1C (stereo not drawn),inactive,inactive,–,inactive,inactive,inactive,inactive,inactive,inactive,inactive,–,inactive,inactive,inactive,inactive,inactive,inactive,inactive,inactive,inactive
